Results published in ChEMBL document CHEMBL4043167, “Identification of pyrazolopyrimidine arylsulfonamides as CC-chemokine receptor 4 (CCR4) antagonists” (Bioorg Med Chem, 2017).
In brackets after ≈: the same amount, converted by molar mass. Activity calls are given as the source filed them. The calls are words filed in the database; no cut-off is given here.

Columns and labels:
[1] = Lipophilicity, log D of the compound by chromatographic analysis; type: physicochemical
Summary of the method: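 Chromatographic logD measured at pH 7.4 (chromlogD7.4).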

[2] = molecular target: T1, C-C chemokine receptor type 4 (Homo sapiens, UniProt P51679); experiment: Antagonist activity at human recombinant CCR4 receptor expressed in CHO cell membranes by [35S]GTPgammaS binding assay; type: functional
T1 sequence (P51679 whole entry): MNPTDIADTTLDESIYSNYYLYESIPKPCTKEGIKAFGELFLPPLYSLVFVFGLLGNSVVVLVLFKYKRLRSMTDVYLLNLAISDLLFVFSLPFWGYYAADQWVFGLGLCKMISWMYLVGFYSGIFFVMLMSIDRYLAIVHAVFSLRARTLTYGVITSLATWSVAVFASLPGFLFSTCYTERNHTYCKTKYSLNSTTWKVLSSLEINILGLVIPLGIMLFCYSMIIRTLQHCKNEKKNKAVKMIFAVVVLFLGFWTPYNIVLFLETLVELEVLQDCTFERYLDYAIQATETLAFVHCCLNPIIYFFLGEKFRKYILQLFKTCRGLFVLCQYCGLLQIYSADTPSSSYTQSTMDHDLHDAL

[3] = Kinetic solubility of the compound by chemiluminescent nitrogen detection assay; type: physicochemical; details: read-out: Kinetic_solubility
[4] = Clearance in human microsomes; type: ADME, Microsome
albumin = albumin (Homo sapiens, UniProt P02768); experiment: Binding affinity to HSA; type: ADME; details: human serum albumin (HSA), read-out: PB (converted)
Sequence of albumin (P02768 whole entry): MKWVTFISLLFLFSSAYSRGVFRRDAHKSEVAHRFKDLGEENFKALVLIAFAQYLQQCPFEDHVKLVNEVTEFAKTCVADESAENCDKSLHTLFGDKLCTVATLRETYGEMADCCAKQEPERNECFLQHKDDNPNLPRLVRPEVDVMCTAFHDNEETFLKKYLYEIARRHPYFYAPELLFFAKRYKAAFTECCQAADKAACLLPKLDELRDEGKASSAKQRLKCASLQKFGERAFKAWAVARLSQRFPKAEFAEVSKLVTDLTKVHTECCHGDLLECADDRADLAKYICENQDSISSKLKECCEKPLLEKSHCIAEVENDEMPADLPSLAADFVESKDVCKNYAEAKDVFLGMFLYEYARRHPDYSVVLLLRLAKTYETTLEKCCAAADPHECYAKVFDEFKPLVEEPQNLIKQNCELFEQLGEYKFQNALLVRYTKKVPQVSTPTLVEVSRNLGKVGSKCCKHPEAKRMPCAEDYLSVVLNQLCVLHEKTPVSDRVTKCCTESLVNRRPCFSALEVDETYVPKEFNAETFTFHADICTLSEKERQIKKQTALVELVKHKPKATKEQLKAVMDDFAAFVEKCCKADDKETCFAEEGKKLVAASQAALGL

[5] = Clearance in rat microsomes; type: ADME, Microsome
[6] = Oral bioavailability in Beagle dog at 1 mg/kg by LCMS/MS method; type: ADME, organism-based, Canis lupus familiaris; details: in vivo
Canis familiaris = experiment: Clearance in Beagle dog at 0.5 mg/kg by LCMS/MS method; details: in vivo
[7] = Clearance in dog microsomes; type: ADME, Canis lupus familiaris, Microsome
Rattus norvegicus = experiment: Clearance in Sprague Dawley (crl:CD(SD)) rat at 1 mg/kg, iv by LCMS/MS method; type: ADME, organism-based; details: in vivo
Summary of the method: (§1)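 Rat given a single IV dose of 1 mg/kg; blood clearance, half-life and volume of distribution derived from the IV profile.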

[8] = Half life in Beagle dog at 1 mg/kg by LCMS/MS method; type: ADME, organism-based, Canis lupus familiaris; details: in vivo
[9] = Volume of distribution at steady state in Beagle dog at 1 mg/kg by LCMS/MS method; type: ADME, organism-based, Canis lupus familiaris; details: in vivo, read-out: Vdss
[10] = Volume of distribution at steady state in Sprague Dawley (crl:CD(SD)) rat at 1 mg/kg, iv by LCMS/MS method; type: ADME, organism-based; details: in vivo, read-out: Vdss; summary of the method: as §1
[11] = Oral bioavailability in Sprague Dawley (crl:CD(SD)) rat at 1 mg/kg by LCMS/MS method; type: ADME, organism-based; details: in vivo
Summary of the method: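 Rat given an oral dose of 1 mg/kg, with a 1 mg/kg IV dose for comparison; oral bioavailability calculated.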

[12] = Half life in Sprague Dawley (crl:CD(SD)) rat at 1 mg/kg, iv by LCMS/MS method; type: ADME, organism-based; details: in vivo; summary of the method: as §1
[13] = molecular target: T1, C-C chemokine receptor type 4; experiment: (§2) Antagonist activity at CCR4 receptor in human whole blood assessed as F-actin polymerization after 30 mins by FACS-based flow cytometric analysis; details: read-out: pA2 (converted)
[14] = molecular target: T2, C-C chemokine receptor type 4 (Homo sapiens) (UniProt P51679); experiment: as §2
T2 sequence (whole entry): T1 sequence (P51679 whole entry)

chromatographic logD [1]	IC50 [2] [nM]	solubility kinetic [3] [µM]	Compound	other results
2.4	316	≥ 649	COc1nn(C)c2nc(N)nc(NS(=O)(=O)c3cccc(Cl)c3Cl)c12	–
5	10000	175 (≈ 67.6 µg/mL)	COc1ccc2c(cnn2C)c1NS(=O)(=O)c1cccc(Cl)c1Cl	–
5.2	3160	≥ 551	COc1nn(C)c2nc(NC(C)C)nc(NS(=O)(=O)c3cccc(Cl)c3Cl)c12	–
0.8	200	≥ 483	COc1nn(CC(=O)O)c2ncnc(NS(=O)(=O)c3cccc(Cl)c3Cl)c12	–
4.6	2000	124 (≈ 44.2 µg/mL)	Cn1nc(NS(=O)(=O)c2cccc(Cl)c2Cl)c2ccccc21	–
3.1	–	309 (≈ 170 µg/mL)	COc1ccc(COc2nc(Br)cnc2NS(=O)(=O)c2ccc(C)cc2)cc1OCCN(C)C	–
1.1	501	≥ 490	COc1nn(CC(N)=O)c2ncnc(NS(=O)(=O)c3cccc(Cl)c3Cl)c12	–
3.3	7940	≥ 441	COCCNc1nc(NS(=O)(=O)c2cccc(Cl)c2Cl)c2c(OC)nn(C)c2n1	–
2.3	794	≥ 438	CCOc1n[nH]c2ncnc(NS(=O)(=O)c3cccc(Cl)c3Cl)c12	–
1.2	> 31600	≥ 383	CCn1[nH]c2ncnc(NS(=O)(=O)c3cccc(Cl)c3Cl)c2c1=O	–
1.4	> 31600	≥ 444	COc1nn(C)c2nc(NCCN(C)C)nc(NS(=O)(=O)c3cccc(Cl)c3Cl)c12	–
4.2	251	219 (≈ 94.5 µg/mL)	CCNc1nc(NS(=O)(=O)c2cccc(Cl)c2Cl)c2c(OC)nn(C)c2n1	–
1.7	12600	≥ 310	Cn1ncc2c(NS(=O)(=O)c3cccc(Cl)c3Cl)ccnc21	–
2.4	63.1	≥ 581	COc1nn(C)c2ncnc(NS(=O)(=O)c3cccc(Cl)c3Cl)c12	CL [4]: < 0.53 mL/min/g; fraction unbound (albumin): 0.015; CL [5]: 0.58 mL/min/g; bioavailability [6]: 100%; clearance (Canis familiaris): 4 mL/min/kg; CL [7]: 0.65 mL/min/g; clearance (Rattus norvegicus): 2 mL/min/kg; half-life [8]: 0.6 h; Vd [9]: 0.3 L/kg; Vd [10]: 0.3 L/kg; bioavailability [11]: 62%; half-life [12]: 1.9 h; Kb [13]: > 6310 nM
2.6	316	≥ 442	COCCn1nc(OC)c2c(NS(=O)(=O)c3cccc(Cl)c3Cl)ncnc21	–
3.4	631	≥ 557	COc1nn(C)c2nc(C)nc(NS(=O)(=O)c3cccc(Cl)c3Cl)c12	–

chromatographic logD [1]	IC50 [2] [nM]	solubility kinetic [3] [µM]	Compound	other results
1.6	3980	358 (≈ 159 µg/mL)	COc1nn(CCN(C)C)c2ncnc(NS(=O)(=O)c3cccc(Cl)c3Cl)c12	–
3.2	79.4	376 (≈ 157 µg/mL)	CNc1nc(NS(=O)(=O)c2cccc(Cl)c2Cl)c2c(OC)nn(C)c2n1	–
2.2	10000	≥ 712	COc1nn(C)c2nc(NC3COC3)nc(NS(=O)(=O)c3cccc(Cl)c3Cl)c12	–
1.6	79.4	≥ 538	COc1nn(C)c2ncnc(NS(=O)(=O)c3ccc(Cl)s3)c12	fraction unbound (albumin): 0.023; Kb [13]: > 6310 nM
1.8	158	402 (≈ 150 µg/mL)	COc1n[nH]c2ncnc(NS(=O)(=O)c3cccc(Cl)c3Cl)c12	–
2.1	251	142 (≈ 61.1 µg/mL)	COc1nn(C2COC2)c2ncnc(NS(=O)(=O)c3cccc(Cl)c3Cl)c12	–
–	–	288 (≈ 111 µg/mL)	COc1cccc2c1c(NS(=O)(=O)c1cccc(Cl)c1Cl)nn2C	fraction unbound (albumin): 0.023; clearance (Rattus norvegicus): 17 mL/min/kg; Vd [10]: 0.5 L/kg; bioavailability [11]: 24%; half-life [12]: 1.2 h; pA2 [14]: inactive
6.5	794	80 (≈ 30.9 µg/mL)	COc1nn(C)c2cccc(NS(=O)(=O)c3cccc(Cl)c3Cl)c12	–
4.5	251	404 (≈ 168 µg/mL)	COc1nn(C(C)C)c2ncnc(NS(=O)(=O)c3cccc(Cl)c3Cl)c12	–
1.7	1260	476 (≈ 171 µg/mL)	Cn1ncc2c(NS(=O)(=O)c3cccc(Cl)c3Cl)ncnc21	–
0.8	15800	≥ 234	O=S(=O)(Nc1ncnc2[nH]nc(O)c12)c1cccc(Cl)c1Cl	–
3.2	3160	170 (≈ 60.6 µg/mL)	Cn1ncc2c(NS(=O)(=O)c3cccc(Cl)c3Cl)cccc21	–
1.9	794	148 (≈ 61.9 µg/mL)	COc1nc(NS(=O)(=O)c2cccc(Cl)c2Cl)c2c(OC)nn(C)c2n1	–
2.3	794	≥ 463	COCCOc1nn(C)c2ncnc(NS(=O)(=O)c3cccc(Cl)c3Cl)c12	–
4	631	≥ 626	COc1nn(C)c2nc(N(C)C)nc(NS(=O)(=O)c3cccc(Cl)c3Cl)c12	–
1.3	631	≥ 509	CNC(=O)Cn1nc(OC)c2c(NS(=O)(=O)c3cccc(Cl)c3Cl)ncnc21	–
